# Hits are enriched below; roughly 4.8% of the tested compounds scored in any of these assays.
# Jurkat NFkB inh: inhibitors of induced NF-kB luciferase reporter, primary screen, TCR NF-kB activation inhibitor project, cell-based, luminescence, uHTS; Jurkat, PMA/ionomycin-induced NF-kB luciferase reporter; inhibition, % at 4 µM; hit rate 0.53% among 330,000; AID 435003, 2010; in the data active = inhibition above about 50%
# T cruzi repl: inhibitors of intracellular T. cruzi growth, primary screen, luminescence, NIH3T3 host cells; T. cruzi beta-gal in NIH3T3, 90 h; inhibition, % (no concentration beside the values); hit rate 1.4% among 300,000; AID 1885, 2009;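 active = mean inhibition across valid replicates above about 55%, limit read from the data; inconclusive = mean below that limit but half or more replicates reach it; inactive = mean below it, under half of replicates reach it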;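 also: signal also drops with host cell toxicity which is not excluded here; 0% = plate median of DMSO wells and 100% = zero luminescence signal; higher percent means less beta-gal luminescence so fewer parasites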
#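 Read-out: Parasite load inhibition, % | Test system: Mouse NIH/3T3 fibroblasts infected with β-gal-expressing T. cruzi Tulahuen C4 | Amount: 5,000 cells/well | Medium: DMEM, 2% fetal bovine serum | Signal: GalScreen β-gal luminescence, detergent lysis, 60 min | Timing: 3 h attach, ≥90 h co-culture | Also added: Tulahuen C4 trypomastigotes, 5000/well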
# GPR7 antag: GPR7 receptor antagonists, primary screen, cell-based, fluorescence, single concentration; Neuropeptides B/W receptor type 1 (Homo sapiens), P48145; GPR7-expressing cells, fluorescence antagonist assay; inhibition, % at 4.4 µM; hit rate 1.1% among 290,000; AID 1861, 2009; in the data active = inhibition above about 16%, passing the limit was not always enough;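 also: cells stimulated with the agonist NPW; 0% = agonist with vehicle and 100% = vehicle without agonist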
# Target sequence (P48145 whole entry, looked up): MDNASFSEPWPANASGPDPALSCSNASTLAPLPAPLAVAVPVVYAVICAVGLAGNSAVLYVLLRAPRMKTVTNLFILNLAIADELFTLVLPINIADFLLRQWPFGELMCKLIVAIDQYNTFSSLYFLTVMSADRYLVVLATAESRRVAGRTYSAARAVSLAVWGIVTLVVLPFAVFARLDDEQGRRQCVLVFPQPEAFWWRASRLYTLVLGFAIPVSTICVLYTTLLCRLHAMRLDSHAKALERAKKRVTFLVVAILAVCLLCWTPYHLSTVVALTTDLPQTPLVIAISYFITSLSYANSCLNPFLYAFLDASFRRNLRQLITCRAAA
# HSF-1 act: HSF-1 activators, primary screen, NIH3T3-HGL cells, MG132 stress, luminescence, single point; hit rate 1.7% among 300,000; activation, % at 9 µM; AID 504408, 2011; NIH3T3-HGL HSF-1 luciferase reporter, 8 h; 100% = twice DMSO control signal;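 active = mean replicate activation of at least 50% with a set share of replicates each reaching 50%; inconclusive = only one of those two conditions met; inactive = mean below 50% and too few replicates reaching it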;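 also: 0% = median of the neutral control wells and 100% = twice that signal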
# HSF1 inh: HSF1 inhibitors in luciferase reporter cells, primary screen, cell-based, NIH3T3, luminescence; AID 2098, 2009; NIH3T3-HGL HSE-luciferase, MG132-induced, luminescence 8 h; stronger effect = lower value; hit rate 0.77% among 300,000; activity change, negative = inhibition, % at 7.5 µM (by protocol);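 active = more than half of replicate wells show activity change below -50%, luminescence cut by over half; inconclusive = some wells, but at most half, below -50%; inactive = no replicate well below -50%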;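 also: luciferase reports HSF-1 transcriptional activity via heat shock element; 0% = median of DMSO wells and -100% = zero luminescence signal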
# 697 NFkB inh: inhibitors of PMA/ionomycin-induced NF-kB reporter, 697 cells, primary screen, B-cell NF-kB inhibitor project, cell-based, luminescence, uHTS | 697 B-cell NF-kB luciferase reporter, 16 h | inhibition, % at 4 µM | hit rate 0.33% among 330,000; in the data active = inhibition above about 35%
# Jurkat NFkB conf: PMA/ionomycin-induced NF-kB reporter inhibitors, Jurkat retest, confirmation, T-cell NF-kB inhibitor project, cell-based, luminescence, single concentration | shares compounds with Jurkat NFkB inh | hit rate 27% among 2,700 | Jurkat NF-kB luciferase, 16 h | inhibition, % at 4 µM | AID 435020, 2010;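 active = inhibition reaching about 45% at 4 µM in either replicate, limit read from the data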;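 also: plate controls were PMA/ionomycin stimulated DMSO wells for no effect and unstimulated DMSO wells for full effect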
# 697 NFkB conf: PMA/ionomycin-induced NF-kB reporter inhibitors, 697 retest, confirmation, B-cell NF-kB inhibitor project, cell-based, luminescence, single concentration | shares compounds with 697 NFkB inh | 697 B-cell NF-kB luciferase, 16 h | inhibition, % at 4 µM | hit rate 35% among 2,000 | AID 449746, 2010; in the data active = inhibition mostly above about 28%, no sharp cut-off; inactive = mostly below about 22%
# Starred values were filed as active, the others as inactive; i = inactive; ? = inconclusive; . = no result shown.
SMILES,Jurkat NFkB inh,T cruzi repl,GPR7 antag,HSF-1 act,HSF1 inh,697 NFkB inh,Jurkat NFkB conf,697 NFkB conf
Nc1ccc(N2CCCCC2)c(Cl)c1,6.6,-11.7,-6.0,-7.8,-10.5,-1.9,.,.
O=c1[nH]c2ccccc2nc1C(Nc1ccccc1)c1ccccc1 (stereo not given),6.4,5.0,-9.9,-6.3,-1.8,24.4,.,.
CSc1ccccc1OCc1cc(C(=O)N(C)Cc2cnccn2)no1,-27.1,8.8,14.5,33.6,10.7,-61.3,.,.
O=C(NCc1ccco1)C12CC3CC(CC(C3)C1)C2,-29.5,-3.7,-1.5,-3.6,-2.9,-80.0,.,.
Fc1cccc(CNc2ncnc3cc(Cl)ccc23)c1F,24.6,12.7,4.9,8.4,1.5,-21.5,.,.
COc1ccc(C)cc1NC(=O)n1ncc2c(C)cccc21,-13.5,3.9,-30.9,31.6,13.5,-28.6,.,.
CCCc1ccc2oc(C(=O)N3CCC(N4CCCC(O)C4)CC3)c(C)c2c1 (stereo not given),-21.9,33.9,-7.2,15.8,3.8,-2.9,.,.
O=C(COC(=O)c1ccc(OC(F)F)cc1)NCCCN1CCCC1=O,-2.5,3.1,-12.4,.,.,16.0,.,.
Cn1c(N)c(C(=O)Nc2ccc3ccccc3c2)sc1=S,-163.5,-4.3,18.1,26.5,20.8,-111.8,-26.1,.
O=C(N=Nc1c(O)[nH]c2ccc(Br)cc12)c1ccccc1-n1cccc1,71.5*,.,2.9,.,.,13.4,38.7,.
Cc1ccc(NC(=O)c2ccc3c(c2)OCO3)cc1Cl,-199.6,-18.4,-6.5,43.9,15.9,-287.4,-103.9,-246.4
Brc1ccccc1-c1nc(-c2ccccc2)no1,-153.4,-1.0,-0.3,-3.4,-14.4,-303.3,-97.8,-329.3
CCc1ccc(NC(=O)c2cnn(-c3ccccc3)c2C)cc1,-215.4,2.0,-9.1,56.6*,22.7,-293.2,-144.7,-298.1
O=C(O)c1ccc2c(=O)n3c(nc2c1)/C(=C/c1ccccc1Br)CC3,7.7,1.3,-9.3,-6.3,-4.9,6.6,.,.
Cc1cnc(NC(=O)CSc2nnc(COc3ccccc3)o2)s1,-6.6,-8.9,-13.4,-0.5,9.6,7.6,.,.
N#CC(c1ccccn1)c1ncc(C(F)(F)F)cc1Cl (stereo not given),-9.1,-2.8,-1.0,17.6,-4.6,25.0,.,.
NS(=O)(=O)c1ccc(CNC(=S)Nc2ccc(F)c(Cl)c2)cc1,13.8,-9.8,3.2,-10.7,-3.0,14.7,.,.
COc1ccccc1N=C1SC(C(=O)Nc2cccc(Cl)c2Cl)C(N)=C1C(N)=O (stereo not given),57.8*,16.7,-10.5,6.7,6.2,-16.5,0.2,.
Cc1cc(C(=O)N/N=C/c2c(C)nn(-c3ccccc3)c2C)n[nH]1,7.1,-32.6,-6.2,17.6,26.1,-0.9,.,.
CN(C)CCN(C(=O)c1ccc2ccccc2c1)c1nc2ccc(Br)cc2s1,-24.5,36.0,6.7,27.2,7.9,1.9,.,.
CCNc1oc(/C=C/c2ccc(OCC)cc2)nc1C#N,35.3,-0.6,1.6,13.5,4.2,-105.5,.,.
CC(C)c1cc(C(=O)NC2CCCc3c2cnn3-c2ccccc2F)no1 (stereo not given),-20.0,-9.5,1.1,-4.2,-1.5,-438.4,.,i
CCN(CC)S(=O)(=O)c1cccc(NC(=O)CNc2cccc(S(=O)(=O)N3CCCC3)c2)c1,56.0*,7.2,10.8,-1.5,-11.2,42.5*,58.0*,66.8*
CCN(Cc1ccccc1)c1ccc(/C=C(\C#N)c2ccccn2)cc1,-165.4,15.9,-15.9,102.6*,53.0,-270.7,-89.8,-221.4
C=CCC1CCCC(=O)N2CCCC12 (stereo not given),.,.,.,.,.,10.9,.,.
SMILES,Jurkat NFkB inh,T cruzi repl,GPR7 antag,HSF-1 act,HSF1 inh,697 NFkB inh,Jurkat NFkB conf,697 NFkB conf
CCc1ccc(N2C(=O)CN(Cc3sccc3C)C2=S)cc1,-12.6,17.1,6.8,-16.3,6.8,-1.8,.,.
O=C(c1ccc(Br)cc1)c1cc([N+](=O)[O-])ccc1N1CCCCC1,75.0*,40.2,7.7,-19.2,-8.1,44.9*,59.4*,39.2*
COc1cccc(N=Nc2c(N)[nH][nH]c2=O)c1,-18.9,-5.8,-9.6,13.0,7.9,-42.2,.,.
C=CCc1cc(Cl)ccc1OCCOCCNCCOC,5.4,37.0,3.8,7.8,6.2,8.9,.,.
O=C(/C=C\Nc1ccc2c(c1)OCO2)c1ccc(Cl)s1,-201.2,-1.6,-4.3,25.3,13.0,-406.5,-18.4,-105.8
O=C(Nc1ccc2c(c1)OCCO2)Nc1ccc2c(c1)OCO2,-184.6,4.2,-17.4,26.6,14.6,-215.2,-92.5,.
Cc1ccc(C(=O)N/N=C/c2ccc([N+](=O)[O-])s2)cc1,64.4*,57.5*,-1.2,-72.2,-69.5*,38.2*,48.5*,16.1
O=C(CN1C(=O)c2ccccc2S1(=O)=O)c1ccc2c(c1)OCCCO2,95.7*,-9.2,-11.9,-89.7,-87.7*,94.5*,93.7*,88.6*
Cc1ccc(-c2nc(-c3ccccc3)no2)cc1,-177.2,0.6,1.1,-19.7,-13.6,-294.7,-123.0,-283.1
O=C(c1cccs1)N1CCc2ccccc21,-62.1,-9.8,10.1,21.4,11.3,-26.2,.,.
Cc1nn(-c2ccccc2)c(C)c1/C=N/NC(=O)c1cc(-c2ccc(Br)s2)[nH]n1,62.0*,4.8,-11.5,2.2,-2.4,-18.9,28.1,.
CCN(C(=O)c1ccc(C(C)(C)C)cc1)c1nnc(Cn2nnc3ccccc32)s1,57.0*,38.7,7.6,12.3,10.3,96.1*,69.0*,90.8*
O=C(Nc1ccc(N2CCCCC2)c(Cl)c1)c1cccnc1,-152.7,-7.0,-6.8,24.3,9.0,i,-47.5,-266.6
COc1ccccc1C1CCN(C(=O)c2ccc(C(C)(C)C)cc2)CC1,6.8,11.3,-20.5,-17.5,0.3,3.0,.,.
CCOC(=O)C1=C(C)Nc2ccccc2N=C1NC(=O)c1oc2ccccc2c1COC,-3.1,.,.,.,.,21.9,.,.
COc1ccccc1NS(=O)(=O)c1cccc(NC(=O)Nc2ccccc2)c1,-1.6,12.7,-9.8,-12.0,-3.4,10.9,.,.
CCCCCCn1ccc(=N)cc1,62.7*,.,-4.2,-5.1,-2.6,72.3*,56.2*,73.5*
Cc1ccc(/C=C/c2nc3ccccc3c(=O)[nH]2)cc1,-73.5,3.7,-17.7,-18.0,-25.2,-253.6,.,-254.8
COc1ccc(C(=O)Nc2nc3ccc(S(C)(=O)=O)cc3s2)cc1OC,-10.6,7.3,-11.7,-6.3,-3.7,12.4,.,.
